From article PMC5034689 (Molecular Metabolism, 2016)

Columns and labels:
[1] = Plasma protein binding, equilibrium dialysis, summary over species; type: in vitro ADME; settings: human, mouse, rat
Outline: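 Binding was measured by rapid equilibrium dialysis in triplicate, starting at 1 μM drug in the plasma chamber against PBS. Plates were shaken 6 h at 37 °C. Samples were matrix-matched to 1:1 plasma:PBS and quantified by LC-MS/MS. Fraction bound = ([plasma] − [PBS])/[plasma].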

[2] = tested on: MIN6 cells; settings: cited from earlier work
[3] = tested on: DIO WT mice; test: Long-term TNP for reversal of DIO in WT mice; type: in vivo
Outline: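 Inbred IP6K1-KO mice (seventh generation) and WT littermates, n = 4/group, received HFD for 8 weeks, then daily injections (10 mg/kg) with continued HFD for 10 weeks. GTT was done at week 5: 5 h fast, glucose 2 g/kg i.p., tail-vein glucometer readings including time 0. After 10 weeks, fat, lean and fluid masses were measured by LF-NMR, and mice were sacrificed after a 5 h fast.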

[4] = target: Recombinant human IP6K1 (Homo sapiens, UniProt Q92551); test: IP6K1 activity assay in vitro, radiochemical assay; type: biochemical; settings: TNP 1 μM
Outline: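 Recombinant human IP6K1 (100 ng) was incubated 1 h in 20 mM Tris pH 7.4 with 5 mM MgCl2, 2 nmol IP6, [3H]IP6 (130 nCi), 1 mM ATP and 1 mM DTT, plus DMSO or 1 μM test compound. 5-IP7 was resolved by HPLC, with activity expressed relative to DMSO (100%). Run in triplicate.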

[5] = target: T1, CYP1A2 (Homo sapiens, UniProt P05177); test: CYP450 inhibition in human hepatic microsomes, CYP1A2; type: in vitro ADME; settings: liver microsomes
T1 sequence (P05177 1-516): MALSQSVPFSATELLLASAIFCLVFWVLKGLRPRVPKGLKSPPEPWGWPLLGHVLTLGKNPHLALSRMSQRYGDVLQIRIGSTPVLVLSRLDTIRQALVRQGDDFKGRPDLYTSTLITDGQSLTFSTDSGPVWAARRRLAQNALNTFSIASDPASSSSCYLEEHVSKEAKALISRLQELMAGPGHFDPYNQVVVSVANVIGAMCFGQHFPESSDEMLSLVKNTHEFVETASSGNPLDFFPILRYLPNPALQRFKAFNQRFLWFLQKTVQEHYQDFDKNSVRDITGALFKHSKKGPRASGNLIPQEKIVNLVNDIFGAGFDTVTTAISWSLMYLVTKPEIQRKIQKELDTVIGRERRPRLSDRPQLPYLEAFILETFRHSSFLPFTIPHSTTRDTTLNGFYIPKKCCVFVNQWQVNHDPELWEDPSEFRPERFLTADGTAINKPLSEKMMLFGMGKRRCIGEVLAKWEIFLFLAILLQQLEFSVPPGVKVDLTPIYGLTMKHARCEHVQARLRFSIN

[6] = tested on: DIO mice; test: Short-term TNP treatment of DIO mice; type: in vivo, C57BL6 mice; settings: 20 mg/kg BW daily
Outline: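 Mice fed HFD for 8 weeks received daily 20 mg/kg test compound with continued HFD (vehicle n = 6, treated n = 8). Food intake was measured after 7 days. GTT (glucose 2 g/kg i.p.) and ITT (insulin 0.75 U/kg i.p.) were done on days 12 and 17 after a 5 h fast. Tissues were taken on day 18. Akt S473 was immunoblotted from RIPA lysates, with densitometry n = 3.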

[7] = target: CYP3A4 (Homo sapiens, UniProt P08684); test: CYP450 inhibition in human hepatic microsomes, CYP3A4; type: in vitro ADME; settings: liver microsomes, probe midazolam (hydroxylation to 1′-hydroxymidazolam)
[8] = 10 mg/kg BW daily, 10 weeks, WT
[9] = 10 mg/kg BW daily, 10 weeks, WT, vs vehicle
[10] = after 5 weeks of TNP treatment, WT

Sequence of Recombinant human IP6K1 (Q92551 whole entry): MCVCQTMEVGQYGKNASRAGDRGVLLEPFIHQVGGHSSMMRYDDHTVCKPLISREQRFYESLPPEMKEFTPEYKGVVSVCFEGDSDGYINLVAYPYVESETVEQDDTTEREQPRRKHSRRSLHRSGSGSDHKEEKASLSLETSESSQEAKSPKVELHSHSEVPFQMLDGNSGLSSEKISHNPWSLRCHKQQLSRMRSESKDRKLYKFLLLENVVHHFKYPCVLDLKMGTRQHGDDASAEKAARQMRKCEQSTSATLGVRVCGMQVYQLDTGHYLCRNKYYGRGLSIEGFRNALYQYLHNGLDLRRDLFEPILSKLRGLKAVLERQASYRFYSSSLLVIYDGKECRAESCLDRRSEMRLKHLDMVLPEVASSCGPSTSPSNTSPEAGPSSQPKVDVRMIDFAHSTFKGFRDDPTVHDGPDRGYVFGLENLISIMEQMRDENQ
Sequence of CYP3A4 (P08684 whole entry): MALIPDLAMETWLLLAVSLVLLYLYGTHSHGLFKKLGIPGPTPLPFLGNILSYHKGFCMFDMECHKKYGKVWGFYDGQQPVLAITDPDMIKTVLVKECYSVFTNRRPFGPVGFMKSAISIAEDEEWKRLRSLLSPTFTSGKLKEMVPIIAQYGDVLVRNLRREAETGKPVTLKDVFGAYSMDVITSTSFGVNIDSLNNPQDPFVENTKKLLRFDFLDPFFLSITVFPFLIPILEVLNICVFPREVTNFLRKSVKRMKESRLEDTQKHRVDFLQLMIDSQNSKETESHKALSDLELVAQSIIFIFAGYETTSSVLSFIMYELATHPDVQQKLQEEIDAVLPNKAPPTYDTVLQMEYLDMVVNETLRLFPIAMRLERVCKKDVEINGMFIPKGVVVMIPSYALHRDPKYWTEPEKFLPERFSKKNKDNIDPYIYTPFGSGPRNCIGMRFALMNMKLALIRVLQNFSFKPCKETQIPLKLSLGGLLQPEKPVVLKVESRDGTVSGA

- fraction unbound at 6 h, 1 μM [1]: 0.07 to 0.1
- Testis morphology ([3]; 10 mg/kg BW daily, 10 weeks, DIO mice): unaltered
- Histological morphology and weight of heart and kidney ([3]; 10 mg/kg BW daily, 10 weeks, vs vehicle): similar
- CA1 neuronal density ([3]; long-term TNP treatment, WT and IP6K1-KO mice, stereological analysis): did not significantly alter
- IP6K1 catalytic activity [4]: blocks the catalytic activity of IP6K1
- inhibition at 10 μM [5]: 86%
- inhibition at 10 μM [7]: 98%
Structure (SMILES): O=[N+]([O-])c1ccc(CNc2nc(NCc3cccc(C(F)(F)F)c3)nc3[nH]cnc23)cc1 [TNP, N6-(4-nitrobenzyl)-N2-(3-(trifluoromethyl)benzyl)-9H-purine-2,6-diamine]
- Insulin secretion [2]: reduces insulin secretion
- Serum insulin level ([3]; 10 mg/kg BW daily, 10 weeks, HFD-fed WT): reduces serum insulin level
- Serum cholesterol level [3, 8]: reduces serum cholesterol level
- UCP1 expression [3, 8]: enhances UCP1 expression
- Liver weight [3, 9]: substantially less
- Total fat mass (QNMR) [3, 9]: significantly less
- Reduction in body weight vs vehicle ([3]; 10 mg/kg BW daily, after 10-week of treatment, WT): ~10 g
- Body weight ([3]; 10 mg/kg BW daily, after 10 weeks of injection, DIO WT): 36.9 g
- Fasting blood glucose [3, 10]: reduces fasting blood glucose
- Glucose disposal (GTT) [3, 10]: enhances glucose disposal
- Glucose disposal following glucose injection (GTT) ([6]; 12th day): efficient glucose disposal
- Glucose disposal following insulin injection (ITT) ([6]; 17th day): disposes glucose more efficiently
- Fatty liver (histology) ([6]; 18 days): ameliorates fatty liver
- Serum glycerol levels ([6]; 18 days): does not alter
- Serum insulin level ([6]; 18 days): not significantly altered
- Serum levels of cholesterol or triglycerides ([6]; 18 days): not altered
- Reduction of fat mass by treatment ([6]; 18 days, DIO mice, QNMR): ~3 g
- Akt S473 phosphorylation in the IWAT depot, enhancement vs vehicle ([6]; 18 days, densitometry): 4 fold
- Serum levels of AST and ALT ([6]; 18 days, vs vehicle): less
- UCP1 mRNA expression in the IWAT ([6]; 18 days, vs vehicle): higher
- Weight of the EWAT depot ([6]; 18 days, vs vehicle): significantly less
- Daily energy intake ([6]; after 7 days): does not influence daily energy intake
